The values below come from ChEMBL document CHEMBL1126969, “Antipsoriatic anthrones with modulated redox properties. 1. Novel 10-substituted 1,8-dihydroxy-9(10H)-anthracenones as inhibitors of 5-lipoxygenase” (J Med Chem, 1993).

For orientation: IC50 means the concentration that inhibits the measured activity by half. Usually inhibition stands for the percentage by which the read-out fell short of the control.

For data set [1], the target named is T1, Arachidonate 5-lipoxygenase (Bos taurus, UniProt Q9BEG3).
T1 sequence (Q9BEG3 whole entry): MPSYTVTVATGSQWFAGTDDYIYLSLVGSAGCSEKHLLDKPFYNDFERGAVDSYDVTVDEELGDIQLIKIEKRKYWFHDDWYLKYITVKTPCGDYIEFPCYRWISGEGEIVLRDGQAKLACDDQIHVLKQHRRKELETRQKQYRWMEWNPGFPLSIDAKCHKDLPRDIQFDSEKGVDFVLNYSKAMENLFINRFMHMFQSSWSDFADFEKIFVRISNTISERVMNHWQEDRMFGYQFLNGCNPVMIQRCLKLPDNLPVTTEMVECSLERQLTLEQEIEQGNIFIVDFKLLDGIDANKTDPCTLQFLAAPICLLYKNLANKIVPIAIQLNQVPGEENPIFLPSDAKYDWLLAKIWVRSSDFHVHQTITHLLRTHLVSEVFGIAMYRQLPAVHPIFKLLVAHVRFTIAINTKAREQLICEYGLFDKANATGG
In words: Inhibitory activity against 5-lipoxygenase (inhibition of 5-HETE and LTB4 biosynthesis) in bovine polymorphonuclear leukocytes (PMNL). The format is cell-based.

Data set [2] in a line: Deoxyribose-damaging property as a measure of hydroxyl-radical formation (uM of malondialdehyde/mmol of deoxyribose released by 75 uM test compound). The format is ADME. The essentials: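 2-Deoxy-D-ribose (2 mM) with FeCl3 (0.1 mM) in 30 mM KH2PO4-KOH buffer pH 7.4, compound at 75 μM final (acetonitrile vehicle, fresh stocks), 2 h at 37 °C. TBA/trichloroacetic acid added, heated 100 °C 15 min, acidified, extracted into butanol, A532 read. Calibrated against malondialdehyde standard; expressed as μmol MDA/mmol deoxyribose.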

Data set [3] is described as follows: Reducing activity against 2,2-diphenyl-1-picrylhydrazyl. The data set is classed as ADME.
The nature of data set [4]: Deoxyribose-damaging property as a measure of hydroxyl-radical formation (uM test compound).
Data set [5] concerns the target T2, Arachidonate 5-lipoxygenase (Bos taurus) (UniProt Q9BEG3).
T2 sequence (whole entry): T1 sequence (Q9BEG3 whole entry)
In words: Inhibitory activity against 5-lipoxygenase (inhibition of 5-HETE and LTB4 biosynthesis) in bovine polymorphonuclear leukocytes (PMNL). The format is cell-based. Conditions: concentration not given here. The essentials:
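Bovine PMNL from EDTA blood, platelets removed, 1×10^7 cells/mL in PBS pH 7.4. Compound (DMSO, 0.4% final) preincubated 15 min at 37 °C, then stimulated with CaCl2 2 mM and A23187 20 μM for 10 min. Stopped with methanol/acetonitrile containing NDGA and PGB2 marker. LTB4 (280 nm) and 5-HETE (232 nm) quantified by RP-HPLC against internal and external standards.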

Each structure is given as a SMILES string.

Regarding `O=C1c2c(O)cccc2C(=Cc2cc(O)c(O)c(O)c2)c2cccc(O)c21`, the half-maximal inhibitory concentration (IC50) in data set [1] was 400 nM. Moreover, in data set [2], the Deoxyribose degradation is 6.03 uM of MDA mM-1. The compound further registered a kDPPH in data set [3] of over 100 M⁻¹ s⁻¹.
For the compound `COc1ccc(CCC=C2c3cccc(O)c3C(=O)c3c(O)cccc32)cc1`, in data set [4], the Deoxyribose degradation (uM of MDA mM-1) was under 0.15. Also, the kDPPH in data set [3] is under 1 M⁻¹ s⁻¹. For the same compound, the inhibition in data set [5] is 24%.
